According to ChEMBL document CHEMBL4033790, “Design and Synthesis of Novel Deuterated Ligands Functionally Selective for the γ-Aminobutyric Acid Type A Receptor (GABAAR) α6 Subtype with Improved Metabolic Stability and Enhanced Bioavailability” (J Med Chem, 2018):
≈ marks a conversion by molar mass, not a printed value. Calls of active or inactive are those of the source. The rule behind the calls is not given here.

Test system: Liver
Test: Half life in human liver microsomes at 10 uM by LC-MS/MS analysis
Format: ADME, microsome
Conditions: not given
Method in brief: (§1)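 Compound at 10 μM final was preincubated 5 min at 37 °C with NADPH regenerating system in phosphate buffer, pH 7.4. Human or mouse liver microsomes (0.5 mg/mL protein) were added to start the reaction. Samples were taken at 0 (no microsomes) and 10–60 min and measured by LC-MS/MS against an internal standard. Half-life = 0.693/k, with k the slope of ln peak-area ratio versus time. Three experiments, each in duplicate.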

Compound | t1/2 [h]
COc1ccc(-n2nc3c4cnc(OC)cc4[nH]cc-3c2=O)cc1 | 10.6
[2H]C([2H])([2H])Oc1ccc2c3nn(-c4ccccc4OC([2H])([2H])[2H])c(=O)c-3c[nH]c2c1 | 9.9
[2H]C([2H])([2H])Oc1cccc(-n2nc3c4ccc(OC([2H])([2H])[2H])cc4[nH]cc-3c2=O)c1 | 7.7
[2H]C([2H])([2H])Oc1cccc(-n2nc3c4ccc(Br)cc4[nH]cc-3c2=O)c1 | 1.8
[2H]C([2H])([2H])Oc1ccc2c3nn(-c4ccc(OC([2H])([2H])[2H])nc4)c(=O)c-3c[nH]c2c1 | 9.8
[2H]C([2H])([2H])Oc1ccccc1-n1nc2c3ccc(Br)cc3[nH]cc-2c1=O | 14.2
[2H]C([2H])([2H])Oc1ccccc1-n1nc2c3ccc(OC)cc3[nH]cc-2c1=O | 3.5
[2H]C([2H])([2H])Oc1cccc(-n2nc3c4ccc(OC)cc4[nH]cc-3c2=O)c1 | 3.9

Species: Rattus norvegicus
Test: Displacement of [3H]-flunitrazepam from rat brain GABA-A receptor benzodiazepine site […] at 10 uM after 60 to 90 mins by scintillation counting
Conditions: not given

Compound | inhibition
COc1ccc(-n2nc3c4cc(Cl)ccc4[nH]cc-3c2=O)cn1 | Active

Same assay, conditions: tested as the 2H-labelled form

Compound | inhibition
COc1ccc(-n2nc3c4cc(Cl)ccc4[nH]cc-3c2=O)cn1 | Active

Target: GABA-A receptor; alpha-6/beta-3/gamma-2 (Homo sapiens) (UniProt P18507+P28472+Q16445)
Test: Positive allosteric modulation of GABA-A receptor alpha6beta3gamma2 (unknown origin) expressed in Xenopus laevis oocytes assessed as potentiation of EC3 GABA induced currents up to 10 uM at -60 mV holding potential by electrophysiological method
Format: cell-based
Conditions: not given
Method in brief: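 Stage 5–6 defolliculated Xenopus oocytes were injected with 2.5 ng total mRNA per oocyte: α1, α2, α3 or α5 with β3 and γ2 at 1:1:5, and α4 or α6 with β3 and γ2 at 3:1:5. Oocytes were kept ≥36 h at 18 °C in NDE medium before recording. Compounds were co-applied with GABA titrated to EC3-5 for each oocyte. Curves were fitted with the Hill equation; mean ± SEM from ≥3 oocytes across two batches.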

Compound | Activity
COc1ccc(-n2nc3c4cnc(OC)cc4[nH]cc-3c2=O)cc1 | Active

Same assay, conditions: tested as the 2H-labelled form

Compound | Activity
COc1ccc(-n2nc3c4cc(Cl)ccc4[nH]cc-3c2=O)cn1 | inactive

Test system: Liver
Test: Half life in mouse liver microsomes at 10 uM by LC-MS/MS analysis
Format: ADME, microsome
Conditions: not given
Method in brief: as §1

Compound | t1/2 [h]
COc1ccc(-n2nc3c4cnc(OC)cc4[nH]cc-3c2=O)cc1 | 12
[2H]C([2H])([2H])Oc1ccc2c3nn(-c4ccccc4OC([2H])([2H])[2H])c(=O)c-3c[nH]c2c1 | 13.9
[2H]C([2H])([2H])Oc1cccc(-n2nc3c4ccc(OC([2H])([2H])[2H])cc4[nH]cc-3c2=O)c1 | 9.9
[2H]C([2H])([2H])Oc1cccc(-n2nc3c4ccc(Br)cc4[nH]cc-3c2=O)c1 | 3.6
[2H]C([2H])([2H])Oc1ccc2c3nn(-c4ccc(OC([2H])([2H])[2H])nc4)c(=O)c-3c[nH]c2c1 | 14.5
[2H]C([2H])([2H])Oc1ccccc1-n1nc2c3ccc(Br)cc3[nH]cc-2c1=O | 1.5
[2H]C([2H])([2H])Oc1ccccc1-n1nc2c3ccc(OC)cc3[nH]cc-2c1=O | 10.9
[2H]C([2H])([2H])Oc1cccc(-n2nc3c4ccc(OC)cc4[nH]cc-3c2=O)c1 | 14.5

Test system: not listed separately
Test: Aqueous solubility of the compound in DI water at pH 7 after 2 hrs by LC-MS analysis
Format: physicochemical
Conditions: buffer, pH 7, 2 h
Method in brief: (§2)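 10 mg compound dissolved in 2 mL DMAC; 10 μL of this added to 2 mL DI water (pH 7, sonicated) or 2 mL 0.01 M aq HCl (pH 2), held 2 h at 37 °C. Filtered through 0.45 micron filter, then quantified by LC-MS in SIM mode against calibration curves of standards in DMAC (n = 5); n=3.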

Compound | solubility [µM]
COc1ccc(-n2nc3c4cnc(OC)cc4[nH]cc-3c2=O)cc1 | 103.7 (≈ 33.4 µg/mL)
COc1ccc(-n2nc3c4cc(Cl)ccc4[nH]cc-3c2=O)cn1 | 0.8 (≈ 0.261 µg/mL)

Test system: not listed separately
Test: Solubility of the compound in 0.01M HCl at pH 2 after 2 hrs by LC-MS analysis
Format: physicochemical
Conditions: buffer, pH 2, 2 h
Method in brief: as §2

Compound | solubility [µM]
COc1ccc(-n2nc3c4cnc(OC)cc4[nH]cc-3c2=O)cc1 | 135.9 (≈ 43.8 µg/mL)
COc1ccc(-n2nc3c4cc(Cl)ccc4[nH]cc-3c2=O)cn1 | 0.9 (≈ 0.294 µg/mL)

Test system: not listed separately
Test: Metabolic stability in mouse liver microsomes assessed as parent compound remaining at 10 uM after 60 mins by LC-MS analysis
Format: ADME, microsome
Conditions: read-out: Stability
Method in brief: (§3)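 The 60 min samples of the microsomal incubation (10 μM compound, human or mouse liver microsomes at 0.5 mg/mL, NADPH regenerating system, 37 °C) were analysed by LC-MS. Detection used SIM mode with dual ESI/APCI ionization, calibrated to the retention times and masses of the parent and its O-demethylated metabolites. Peak intensities were measured.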

Compound | remaining at 1 h, 10 µM [%]
COc1ccc(-n2nc3c4cnc(OC)cc4[nH]cc-3c2=O)cc1 | 93
[2H]C([2H])([2H])Oc1ccc2c3nn(-c4ccccc4OC([2H])([2H])[2H])c(=O)c-3c[nH]c2c1 | 92
[2H]C([2H])([2H])Oc1cccc(-n2nc3c4ccc(OC([2H])([2H])[2H])cc4[nH]cc-3c2=O)c1 | 90.5
[2H]C([2H])([2H])Oc1cccc(-n2nc3c4ccc(Br)cc4[nH]cc-3c2=O)c1 | 79.5
[2H]C([2H])([2H])Oc1ccc2c3nn(-c4ccc(OC([2H])([2H])[2H])nc4)c(=O)c-3c[nH]c2c1 | 92.5
COc1ccc(-n2nc3c4cc(Cl)ccc4[nH]cc-3c2=O)cn1 | 85.6
[2H]C([2H])([2H])Oc1ccccc1-n1nc2c3ccc(Br)cc3[nH]cc-2c1=O | 61.3
[2H]C([2H])([2H])Oc1ccccc1-n1nc2c3ccc(OC)cc3[nH]cc-2c1=O | 93
[2H]C([2H])([2H])Oc1cccc(-n2nc3c4ccc(OC)cc4[nH]cc-3c2=O)c1 | 91.6

Test system: HepG2
Test: Cytotoxicity against human HepG2 cells assessed as reduction in cell viability up to 400 uM after 48 hrs by CellTiter-Glo assay
Format: cell-based
Conditions: hepg2, 48 h
Method in brief: (§4)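 HEK293T and HepG2 cells grown in high-glucose DMEM with non-essential amino acids, 10 mM HEPES, penicillin/streptomycin and 10% heat-inactivated FBS. Cells were harvested with trypsin and plated; compound was pin-transferred 3 h later. Incubation was 48 h, then CellTiter-Glo luminescence was read. Controls were DMSO (negative) and a cytotoxic aminoketone (positive). Quadruplicates, three independent runs, normalized to controls, nonlinear regression.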

Compound | Activity
[2H]C([2H])([2H])Oc1ccc2c3nn(-c4ccccc4OC([2H])([2H])[2H])c(=O)c-3c[nH]c2c1 | Non-Toxic
[2H]C([2H])([2H])Oc1cccc(-n2nc3c4ccc(OC([2H])([2H])[2H])cc4[nH]cc-3c2=O)c1 | Non-Toxic
COc1ccc(-n2nc3c4cc(Cl)ccc4[nH]cc-3c2=O)cn1 | Non-Toxic

Test system: not listed separately
Test: Metabolic stability in human liver microsomes assessed as parent compound remaining at 10 uM after 60 mins by LC-MS analysis
Format: ADME, microsome
Conditions: read-out: Stability
Method in brief: as §3

Compound | remaining at 1 h, 10 µM [%]
COc1ccc(-n2nc3c4cnc(OC)cc4[nH]cc-3c2=O)cc1 | 91
[2H]C([2H])([2H])Oc1ccc2c3nn(-c4ccccc4OC([2H])([2H])[2H])c(=O)c-3c[nH]c2c1 | 90.5
[2H]C([2H])([2H])Oc1cccc(-n2nc3c4ccc(OC([2H])([2H])[2H])cc4[nH]cc-3c2=O)c1 | 89.5
[2H]C([2H])([2H])Oc1cccc(-n2nc3c4ccc(Br)cc4[nH]cc-3c2=O)c1 | 63.5
[2H]C([2H])([2H])Oc1ccc2c3nn(-c4ccc(OC([2H])([2H])[2H])nc4)c(=O)c-3c[nH]c2c1 | 90
COc1ccc(-n2nc3c4cc(Cl)ccc4[nH]cc-3c2=O)cn1 | 91.6
[2H]C([2H])([2H])Oc1ccccc1-n1nc2c3ccc(Br)cc3[nH]cc-2c1=O | 92.8
[2H]C([2H])([2H])Oc1ccccc1-n1nc2c3ccc(OC)cc3[nH]cc-2c1=O | 79.9
[2H]C([2H])([2H])Oc1cccc(-n2nc3c4ccc(OC)cc4[nH]cc-3c2=O)c1 | 81.3

Test system: HEK-293T
Test: Cytotoxicity against HEK293T cells assessed as reduction in cell viability up to 400 uM after 48 hrs by CellTiter-Glo assay
Format: cell-based
Conditions: human
Method in brief: as §4

Compound | Activity
[2H]C([2H])([2H])Oc1ccc2c3nn(-c4ccccc4OC([2H])([2H])[2H])c(=O)c-3c[nH]c2c1 | Non-Toxic
[2H]C([2H])([2H])Oc1cccc(-n2nc3c4ccc(OC([2H])([2H])[2H])cc4[nH]cc-3c2=O)c1 | Non-Toxic
COc1ccc(-n2nc3c4cc(Cl)ccc4[nH]cc-3c2=O)cn1 | Non-Toxic

Target: Voltage-gated inwardly rectifying potassium channel KCNH2 (Homo sapiens, UniProt Q12809)
Sequence (Q12809 whole entry): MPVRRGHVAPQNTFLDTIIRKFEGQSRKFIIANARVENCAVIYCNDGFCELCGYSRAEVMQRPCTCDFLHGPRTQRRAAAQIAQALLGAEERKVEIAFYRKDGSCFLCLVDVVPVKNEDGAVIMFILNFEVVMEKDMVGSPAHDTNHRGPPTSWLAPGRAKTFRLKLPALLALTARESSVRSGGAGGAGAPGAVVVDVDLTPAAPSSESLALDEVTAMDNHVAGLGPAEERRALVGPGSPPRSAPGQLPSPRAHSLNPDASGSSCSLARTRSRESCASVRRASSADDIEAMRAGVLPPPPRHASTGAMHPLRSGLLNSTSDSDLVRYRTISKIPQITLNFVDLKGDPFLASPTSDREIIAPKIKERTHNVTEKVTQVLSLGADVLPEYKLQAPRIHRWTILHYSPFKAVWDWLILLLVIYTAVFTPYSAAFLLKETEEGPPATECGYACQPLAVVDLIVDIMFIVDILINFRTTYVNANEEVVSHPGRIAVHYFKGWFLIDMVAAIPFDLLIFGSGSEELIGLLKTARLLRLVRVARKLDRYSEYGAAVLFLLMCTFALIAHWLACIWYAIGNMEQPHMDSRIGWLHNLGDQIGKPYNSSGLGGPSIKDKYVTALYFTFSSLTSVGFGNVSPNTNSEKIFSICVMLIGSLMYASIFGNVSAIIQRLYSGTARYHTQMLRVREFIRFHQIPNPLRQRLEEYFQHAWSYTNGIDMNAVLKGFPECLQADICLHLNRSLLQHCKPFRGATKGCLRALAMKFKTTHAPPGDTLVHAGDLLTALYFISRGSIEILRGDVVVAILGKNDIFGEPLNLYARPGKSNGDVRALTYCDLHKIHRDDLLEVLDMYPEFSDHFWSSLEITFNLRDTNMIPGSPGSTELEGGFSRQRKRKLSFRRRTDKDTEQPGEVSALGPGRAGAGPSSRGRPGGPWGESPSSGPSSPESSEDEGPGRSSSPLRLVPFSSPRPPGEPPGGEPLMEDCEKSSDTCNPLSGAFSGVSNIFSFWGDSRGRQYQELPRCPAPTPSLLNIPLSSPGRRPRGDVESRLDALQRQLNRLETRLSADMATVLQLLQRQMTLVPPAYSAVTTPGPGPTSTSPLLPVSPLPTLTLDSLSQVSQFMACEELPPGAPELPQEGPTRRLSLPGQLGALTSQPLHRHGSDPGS
Test: Displacement of [3H]-dofetilide from human ERG expressed in HEK cell membranes at >10 uM after 60 to 90 mins by scintillation counting
Conditions: not given

Compound | inhibition (INH)
COc1ccc(-n2nc3c4cnc(OC)cc4[nH]cc-3c2=O)cc1 | Not Active
[2H]C([2H])([2H])Oc1ccc2c3nn(-c4ccccc4OC([2H])([2H])[2H])c(=O)c-3c[nH]c2c1 | Not Active
[2H]C([2H])([2H])Oc1cccc(-n2nc3c4ccc(OC([2H])([2H])[2H])cc4[nH]cc-3c2=O)c1 | Not Active
[2H]C([2H])([2H])Oc1cccc(-n2nc3c4ccc(Br)cc4[nH]cc-3c2=O)c1 | Not Active
COc1ccc(-n2nc3c4cc(Cl)ccc4[nH]cc-3c2=O)cn1 | Not Active
[2H]C([2H])([2H])Oc1ccccc1-n1nc2c3ccc(Br)cc3[nH]cc-2c1=O | Not Active
[2H]C([2H])([2H])Oc1ccccc1-n1nc2c3ccc(OC)cc3[nH]cc-2c1=O | Not Active
[2H]C([2H])([2H])Oc1cccc(-n2nc3c4ccc(OC)cc4[nH]cc-3c2=O)c1 | Not Active

Test system: Mus musculus
Test: Neurotoxicity in Swiss Webster mouse assessed as induction of motor impairment at 40 mg/kg administered via oral gavage measured after 10 to 60 mins by rotarod method
Format: toxicity, organism-based
Conditions: in vivo
Method in brief: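 Female mice were given a single oral gavage dose of 40 mg/kg, either in 50% PBS/40% propylene glycol/10% DMSO or, for poorly soluble compounds, in 2% polyethylene glycol plus 2.5% hydroxymethyl cellulose. Rotarod performance was tested 10, 30 and 60 min after dosing, with diazepam 5 mg/kg as positive control.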

Compound | Activity
[2H]C([2H])([2H])Oc1ccc2c3nn(-c4ccc(OC([2H])([2H])[2H])nc4)c(=O)c-3c[nH]c2c1 | Non-Toxic
COc1ccc(-n2nc3c4cc(Cl)ccc4[nH]cc-3c2=O)cn1 | Non-Toxic
